Screening results from PubChem BioAssay.
The list is not random: actives were taken first. Their share in the collection is about 3.1%.
rCAG RNA binder = binds r(CAG) RNA repeats; r(CAG) RNA repeat, TO-PRO-1 dye displacement fluorescence; inhibition, % at 3 µM; 370,000 tested, 1.3% active; AID 651821;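 active means inhibition above the plate cutoff, the mean of all test compounds on that plate plus 3 SD, cut at about 35% in these data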;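 further: 0% = DMSO alone and 100% = 100 µM mitoxantrone as full dye displacement; higher means more dye released from RNA so lower well fluorescence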
LEDGF integ inh = blocks HIV-1 LEDGF/p75-dependent DNA integration. TR-FRET IN-LEDGF/p75 DNA integration, Eu/Cy5. inhibition, % at 3.7 µM. 370,000 tested, 0.64% active. AID 743269;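 active means inhibition above the screen-wide mean plus 3 SD, cut at about 13% in these data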;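 further: signal is the Cy5 over europium emission ratio at 671 and 618 nm; 0% = plate median of compound wells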
MBD2 inh = inhibitors of human MBD2 binding to methylated oligonucleotide; TR-FRET; inhibition, % at 4.4 µM; 370,000 tested, 0.31% active; AID 686964; in the data active means inhibition above about 13%
Target sequence (Q9UBB5 whole entry, looked up): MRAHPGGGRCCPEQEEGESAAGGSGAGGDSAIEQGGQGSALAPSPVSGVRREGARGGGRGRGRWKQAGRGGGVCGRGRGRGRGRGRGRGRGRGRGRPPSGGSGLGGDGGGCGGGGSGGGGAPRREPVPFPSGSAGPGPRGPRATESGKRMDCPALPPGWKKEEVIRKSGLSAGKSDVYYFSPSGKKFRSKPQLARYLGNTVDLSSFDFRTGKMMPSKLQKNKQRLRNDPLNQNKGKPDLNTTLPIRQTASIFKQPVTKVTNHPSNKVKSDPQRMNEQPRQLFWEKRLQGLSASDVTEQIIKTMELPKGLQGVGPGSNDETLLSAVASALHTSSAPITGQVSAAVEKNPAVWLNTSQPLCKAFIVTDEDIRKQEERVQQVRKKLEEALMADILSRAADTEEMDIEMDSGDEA
CSN deneddyl inh = blocks human CSN-mediated cullin deneddylation. Purified CSN, SCF-Nedd8-OG deneddylation, fluorescence polarization. inhibition, % at 12.5 µM. Q92905. 360,000 tested, 0.38% active;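 active means pattern-corrected inhibition above about 35%, with an unprinted fluorescence ratio check between 0.5 and 1.5, limit read from the data, passing the limit was not always enough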;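 further: 0% = enzyme with substrate and 100% = substrate without enzyme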
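assay system = purified human Csn5 enzyme expressed in HEK293T cells | amount = 0.24 nM enzyme | buffer or medium = Tris/NaCl/DTT buffer, pH 7.5 | reagent = 10 nM SCFSkp2-Nedd8OG | compound = one concentration, 12.5 µM, 0.25% DMSO | times = 90 min reaction at room temperature | signal = FP | read-out basis = % inhibition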
ATG4B inh = inhibitors of human ATG4B cysteine protease. Q9Y4P1. ATG4B cleavage of LC3-PLA2, NBD-HPC fluorescence, 1 h. inhibition, % at 8.33 µM. 340,000 tested, 0.51% active. AID 504462; in the data active means inhibition above about 40%
UHRF1 binding = UHRF1 methyl-DNA binding inhibition | AID 687016 | 370,000 tested, 0.75% active | Q96T88 | inhibition, % at 4.4 µM | UHRF1 binding to methylated oligo, TR-FRET; in the data active means inhibition above about 21%;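 further: UHRF1 SRA domain binding a hemimethylated CpG hairpin DNA probe; 0% = median of test compound wells and 100% = reference inhibitor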
rCAG bind conf = r(CAG) RNA repeat binding, confirmation; TO-PRO-1 dye displacement fluorescence; shares compounds with rCAG RNA binder; 4,300 tested, 70% active; inhibition, % at 3 µM; AID 652065;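 active means inhibition above a per-plate cutoff, the mean inhibition of sample wells plus 3 SD, cut at about 35% in these data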;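 further: loss of TO-PRO-1 fluorescence as compound displaces dye from 1x1 AA loop RNA; 0% = DMSO only wells and 100% = 100 µM mitoxantrone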
dCAG dye counter = DNA CAG dye complex inhibition counter-screen. inhibition, % at 3 µM. 4,300 tested, 94% active. AID 652068. shares compounds with rCAG RNA binder. d(CAG) DNA oligo TO-PRO-1 dye displacement, fluorescence;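 active means inhibition above its plate's cutoff, the mean test-well inhibition plus 3 SD, cut at about 4.8% in these data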;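 further: 0% = DNA dye mix with DMSO and 100% = 100 µM mitoxantrone; hits displace the dye from DNA and so lower well fluorescence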
dCAG dye DR = disrupts DNA CAG TO-PRO-1 complex in dose response. 250 tested, 20% active. DNA CAG/GTC duplex TO-PRO-1 dye displacement fluorescence. shares compounds with rCAG RNA binder. IC50, µM; in the data active means IC50 below about 10 µM
The depositor's hits bear a star; i = inactive; / = no result shown.

SMILES	rCAG RNA binder	LEDGF integ inh	MBD2 inh	CSN deneddyl inh	ATG4B inh	UHRF1 binding	rCAG bind conf	dCAG dye counter	others
CNc1ccc(Br)cc(C(=O)/C=C/c2cc(OC)ccc2OC)c1=O	43*	10	1	16	1	-1	38*	16*
COc1ccc(CN2c3cc(S(=O)(=O)N4CCOCC4)ccc3N3CCCC32)cc1 (stereo unspecified)	7	-1	3	0	2	0	/	/
CCOC(=O)C1=C(C)N=c2s/c(=C\c3cccc(OCC(=O)O)c3)c(=O)n2C1c1ccccc1 (stereo unspecified)	76*	-1	2	3	17	-2	75*	36*
COc1ccc(NC(=O)C(CCCCNC(=O)OC(C)(C)C)NC2(C(=O)NCCc3c[nH]c4ccccc34)CCCCC2)cc1 (stereo unspecified)	/	2	-3	/	/	-2	/	/
Cc1ccccc1N(C(=O)c1snc(C(N)=O)c1N)C(C)C(=O)NC1CCCCC1 (stereo unspecified)	-3	2	1	1	15	-1	/	/
Cc1ccc(-c2cc(C(=O)Nc3ccc(S(=O)(=O)Nc4ncccn4)cc3)c3ccccc3n2)cc1	58*	-6	2	4	15	5	64*	20*
N#CCC[C@H]1CC[C@]2(CCCN(C(=O)C3CCCCC3)C2)O1	1	4	-5	/	/	0	/	/
C/C(=N\N=C(/N)SC1CC(=O)N(c2ccccc2)C1=O)c1cccs1 (stereo unspecified)	42*	0	-2	3	-1	-4	35*	8.3*
O=C(O)Cn1cc(/C=c2/sc3nc4ccccc4n3c2=O)c2ccccc21	52*	-1	-4	5	4	-1	90*	73*
COC(=O)[C@]12C[C@H](CC(=O)N3CCCC3)C(=O)N(Cc3cccc4ccccc34)C1=C[C@H](COCc1ccccc1)O[C@@H]2C	6	4	2	/	/	2	/	/
O=C(O)CC/C(=C\c1ccc(N2CCOCC2)c([N+](=O)[O-])c1)c1nc2ccccc2s1	48*	3	-6	-2	-1	-3	66*	25*
O=C(Nc1ccc(O)cc1C(=O)O)c1ccc2c(c1)C(=O)N(Cc1ccco1)C2=O	73*	8	0	7	-11	3	86*	50*
Cc1ccc(N(CC(=O)Nc2ccc(Br)c(C)c2)S(=O)(=O)c2c(C)[nH]c(=O)[nH]c2=O)cc1	47*	1	-5	1	7	-1	67*	23*
CCc1ccc(OCC(=O)Nc2ccc(S(=O)(=O)Nc3cc(C)on3)cc2)c(Br)c1	78*	-1	6	5	-6	1	74*	28*	dCAG dye DR=i
O=C(OCc1cn(Cc2cc(F)cc(F)c2)nn1)N1CCOCC1	1	3	7	/	/	3	/	/
CN(C)c1ccc(C=c2c3ccccc3n3c2cc(-c2ccc(Cl)cc2)[n+]3C)cc1	24	4	5	18	15	19	/	/
CCN1C(=O)/C(=C\c2ccc(-c3ccc([N+](=O)[O-])cc3OC)o2)SC1=Nc1cccc(C(=O)O)c1	63*	7	-3	3	5	3	84*	50*
N#C/C(=C(/O)COC(=O)c1ccc(C#N)cc1)c1nc2ccccc2s1	38*	0	-3	8	-13	13	40*	17*
O=C(N/N=C/c1cc(Cl)cc([N+](=O)[O-])c1O)c1cccc(S(=O)(=O)N2CCOCC2)c1	68*	-6	-8	0	-13	-13	56*	20*
Cc1ccc(OCc2n[nH]c(=S)n2-c2ccc(Cl)cc2)cc1	15	-1	6	3	-3	0	/	/
COC(=O)c1sc(-c2ccc(C(C)(C)C)cc2)cc1NC(=O)CCC(=O)O	72*	-1	8	2	20	-1	72*	29*
COc1ccc(CC(=O)O/N=C(\N)Cc2cccc3ccccc23)cc1OC	-2	-3	0	1	5	-2	/	/
O=C(O)c1cccc(N/N=C/c2ccc(-c3ccccc3)cc2)c1	33	1	1	6	21	-2	/	/
CCCCN(C(=O)c1cccc(-n2cccc2)c1)c1c(N)n(CCC)c(=O)[nH]c1=O	9	2	12	29	6	18	/	/
Cc1cc(NS(=O)(=O)c2ccc(NC(=O)CSc3nnc(-c4ccccn4)n3-c3ccccc3)cc2)nc(C)n1	22	0	-3	/	/	1	/	/
SMILES	rCAG RNA binder	LEDGF integ inh	MBD2 inh	CSN deneddyl inh	ATG4B inh	UHRF1 binding	rCAG bind conf	dCAG dye counter	others
COc1ccc(/C=C2/S/C(=N/S(=O)(=O)Cc3ccccc3)NC2=O)cc1OC	53*	-5	3	6	0	4	44*	12*
COC(=O)C[C@H]1CC[C@@H]2[C@H](COc3ccc(NC(=O)c4cccc(Cl)c4)cc3C(=O)N2C)O1	6	0	4	/	/	1	/	/
CCCN1CCS(=O)(=O)N(Cc2cn(Cc3ccc(OC)cc3)nn2)C(C(=O)OC)C1 (stereo unspecified)	1	2	0	/	/	0	/	/
C[C@H]1[C@@H](NC(=O)c2ccc(Cl)cc2)CC[C@@]23CCCN2C(=O)CCC[C@@H]13	/	1	-2	/	/	-2	/	/
Cc1ccc(CNC(=O)c2ccc3c(=O)[nH]c4c(C(=O)NCC5CCCO5)sc(=S)n4c3c2)cc1 (stereo unspecified)	61*	-2	-2	-3	21	0	92*	74*
Cc1c(Cc2ccccc2)c(=O)oc2c(C)c(OC(C)C(=O)N[C@@H](Cc3ccccc3)C(=O)O)ccc12 (stereo partly specified)	48*	0	-4	4	11	-3	61*	23*
CCCCN(C(=O)c1ccc(NC2CC2)c([N+](=O)[O-])c1)c1c(N)n(CCCC)c(=O)[nH]c1=O	7	2	-3	-3	0	-7	/	/
Cc1cc(C(=O)OCCCN(C)C2CN(Cc3cn(Cc4ccccc4C(F)(F)F)nn3)S(=O)(=O)C2)no1 (stereo unspecified)	2	-4	5	/	/	11	/	/
O=C(Nc1ccc(S(=O)(=O)Nc2cnc3ccccc3n2)cc1)c1cccc(OC(F)F)c1	55*	-6	6	-4	-8	0	35*	6.7*
Cc1ccc(C2c3[nH]c4ccccc4c3C[C@H]3C(=O)N(c4ccccc4C(=O)N4CCC[C@H]4C(=O)O)C(=O)N23)cc1 (stereo partly specified)	39*	2	-6	-7	-25	-2	57*	18*
O=C(O)C/C(=C\c1ccc(N2CCOCC2)c([N+](=O)[O-])c1)c1nc2ccccc2s1	45*	3	-12	-4	0	-6	41*	16*
O=C1CCC[C@H]2C[C@H](NCc3ccccc3F)CC[C@]23CCCN13	/	-3	0	/	/	0	/	/
